Several values for one entry are separate records, joined by “and”; a condition that tells them apart may be missing. Equal values may be shown once.
What was measured:
[1] = Tested for inhibition of growth of sarcoma 180 cells in culture; assay type: functional, cell-based; settings: Mus musculus
Summary of the method: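 Sarcoma 180 cells in suspension in Fischer's medium with 10% horse serum and penicillin/streptomycin, seeded at 10^4 cells/mL. Drug added from 10× stocks in 10% Me2SO/PBS, final 1–100 μM. Control cultures contained 1% Me2SO. Triplicate Coulter counts at 24, 48 and 72 h. IC50 read from a plot of inhibition of cell-number increase at 72 h versus concentration.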

Mus musculus [2] = assay: Tested for mean survival time treated animal not surviving 50 days as a percentage at dose of 1.25 mg/kg; assay type: functional
Summary of the method: (§1)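 Female CD-1 mice, Sarcoma 180 ascites, 0.1 mL of 10^7 cells/mL given ip. Drug in 0.9% NaCl, 5% ethanol, Tween 80, serially diluted with saline. Dosed ip at 0.5 mL daily for 6 days from 24 h post-implant; daily dose based on starting mean weight. T/C is the mean survival of treated mice dying before 50 days vs controls. Survivors are those alive ≥50 days out of those treated.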

Mus musculus [3] = assay: Tested for mean survival time treated animal not surviving 50 days as a percentage at dose of 20 mg/kg; assay type: functional; summary of the method: as §1
Mus musculus [4] = assay: Tested for number of animal surviving at least 50 days out of 10 animal treated at dose of 10 mg/kg; assay type: functional; summary of the method: as §1
Mus musculus [5] = assay: Tested for number of animal surviving at least 50 days out of 5 animal treated at dose of 2.5 mg/kg; assay type: functional; summary of the method: as §1
Mus musculus [6] = assay: Tested for number of animal surviving at least 50 days out of 5 animal treated at dose of 15 mg/kg; assay type: functional; summary of the method: as §1
Mus musculus [7] = assay: Tested for number of animal surviving at least 50 days out of 10 animal treated at dose of 20 mg/kg; assay type: functional; summary of the method: as §1
Mus musculus [8] = assay: Tested for change in body weight from onset to termination at dose of 15 mg/kg; assay type: functional
Summary of the method: (§2)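 Female CD-1 mice inoculated ip with 0.1 mL of 10^7 Sarcoma 180 ascites cells/mL. Drug in 0.9% NaCl with 5% ethanol and Tween 80, serially diluted in saline, given ip once daily for 6 days starting 24 h after implantation. Dose based on mean starting weight. Controls received saline. Weight change recorded from day 0 to day 7, as % change.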

Mus musculus [9] = assay: Tested for number of animal surviving at least 50 days out of 5 animal treated at dose of 1.25 mg/kg; assay type: functional; summary of the method: as §1
Mus musculus [10] = assay: Tested for number of animal surviving at least 50 days out of 10 animal treated at dose of 5 mg/kg; assay type: functional; summary of the method: as §1
Mus musculus [11] = assay: Tested for change in body weight from onset to termination at dose of 2.5 mg/kg; assay type: functional; summary of the method: as §2
Mus musculus [12] = assay: Tested for change in body weight from onset to termination at dose of 10 mg/kg; assay type: functional; summary of the method: as §2
Mus musculus [13] = assay: Tested for mean survival time treated animal not surviving 50 days as a percentage at dose of 10 mg/kg; assay type: functional; summary of the method: as §1
Mus musculus [14] = assay: Tested for change in body weight from onset to termination at dose of 5 mg/kg; assay type: functional; summary of the method: as §2
Mus musculus [15] = assay: Tested for change in body weight from onset to termination at dose of 20 mg/kg; assay type: functional; summary of the method: as §2
Mus musculus [16] = assay: Tested for mean survival time treated animal not surviving 50 days as a percentage at dose of 5 mg/kg; assay type: functional; summary of the method: as §1
Mus musculus [17] = assay: Tested for change in body weight from onset to termination at dose of 1.25 mg/kg; assay type: functional; summary of the method: as §2
Mus musculus [18] = assay: Tested for mean survival time treated animal not surviving 50 days as a percentage at dose of 2.5 mg/kg; assay type: functional; summary of the method: as §1
Mus musculus [19] = assay: Tested for mean survival time treated animal not surviving 50 days as a percentage at dose of 15 mg/kg; assay type: functional; summary of the method: as §1
Mus musculus [20] = assay: Tested for number of animal surviving at least 50 days out of 5 animal treated at dose of 20 mg/kg; assay type: functional; summary of the method: as §1
Mus musculus [21] = assay: Tested for mean survival time treated animal not surviving 50 days as a percentage at dose of 30 mg/kg; assay type: functional; summary of the method: as §1
Mus musculus [22] = assay: Tested for number of animal surviving at least 50 days out of 5 animal treated at dose of 10 mg/kg; assay type: functional; summary of the method: as §1
Mus musculus [23] = assay: Tested for number of animal surviving at least 50 days out of 5 animal treated at dose of 30 mg/kg; assay type: functional; summary of the method: as §1
Mus musculus [24] = assay: Tested for change in body weight from onset to termination at dose of 30 mg/kg; assay type: functional; summary of the method: as §2
Mus musculus [25] = assay: Tested for Mice bearing Ehrlich carcinoma surviving at least 50 days out of 10 animal treated at dose of 20 mg/kg; assay type: functional
Summary of the method: (§3)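 Female CD-1 mice, Ehrlich ascites carcinoma, 0.1 mL of 10^7 cells/mL given ip. Drug in 0.9% NaCl with 5% ethanol and trace Tween 80, serially diluted with saline. Dosed ip at 0.5 mL once daily for 6 days from 24 h post-implant; saline controls. T/C is the mean survival of treated mice dying before 50 days as % of controls. Survivors are those alive ≥50 days.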

Mus musculus [26] = assay: Tested for change in body weight of Mice bearing Ehrlich carcinoma from onset to termination at dose of 5 mg/kg; assay type: functional
Summary of the method: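 Female CD-1 mice given ip implants of Ehrlich carcinoma (0.1 mL of 10^7 cells/mL). Drug in saline containing 5% ethanol and Tween 80, injected ip once daily for 6 consecutive days from 24 h post-implant. Controls received 0.9% NaCl. % body weight change measured between tumor implantation (day 0) and day 7.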

Mus musculus [27] = assay: Tested for Mice bearing […] 755 surviving at least 50 days out of 5 animal treated at dose of 5 mg/kg; assay type: functional
Summary of the method: (§4)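 Female AKD2F1 mice, adenocarcinoma 755, 0.1 mL of 10^7 cells/mL given ip. Vehicle 0.9% NaCl/5% ethanol/Tween 80, serially diluted with saline. Dosed ip at 0.5 mL once daily for 6 consecutive days starting 24 h post-implant; saline controls. T/C is the mean survival of non-50-day survivors as % of controls. Survivors are those alive ≥50 days.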

Mus musculus [28] = assay: Tested for mean survival time of Mice bearing […] 755 not surviving 50 days as a percentage at dose of 20 mg/kg; assay type: functional; summary of the method: as §4
Mus musculus [29] = assay: Tested for Mice bearing Ehrlich carcinoma surviving at least 50 days out of 10 animal treated at dose of 5 mg/kg; assay type: functional; summary of the method: as §3
Mus musculus [30] = assay: Tested for mean survival time of Mice bearing Ehrlich carcinoma not surviving 50 days as a percentage at dose of 10 mg/kg; assay type: functional; summary of the method: as §3
Mus musculus [31] = assay: Tested for Mice bearing […] 755 surviving at least 50 days out of 5 animal treated at dose of 20 mg/kg; assay type: functional; summary of the method: as §4
Mus musculus [32] = assay: Tested for mean survival time of Mice bearing […] 755 not surviving 50 days as a percentage at dose of 5 mg/kg; assay type: functional; summary of the method: as §4
Mus musculus [33] = assay: Tested for change in body weight of Mice bearing […] 755 from onset to termination at dose of 20 mg/kg; assay type: functional
Summary of the method: (§5)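 Adenocarcinoma 755 implanted ip (0.1 mL of 10^7 cells/mL) in female AKD2F1 mice. Daily ip dosing for 6 days beginning 24 h after implantation, vehicle 0.9% NaCl/5% ethanol/Tween 80, lower doses by saline dilution. Control mice received saline. Weight difference between day 0 and day 7 taken as % change and used as a toxicity measure.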

Mus musculus [34] = assay: Tested for change in body weight of Mice bearing […] 755 from onset to termination at dose of 5 mg/kg; assay type: functional; summary of the method: as §5
Mus musculus [35] = assay: Tested for mean survival time of Mice bearing […] 755 not surviving 50 days as a percentage at dose of 10 mg/kg; assay type: functional; summary of the method: as §4
Mus musculus [36] = assay: Tested for change in body weight of Mice bearing […] 755 from onset to termination at dose of 10 mg/kg; assay type: functional; summary of the method: as §5
Mus musculus [37] = assay: Tested for mean survival time of Mice bearing Ehrlich carcinoma not surviving 50 days as a percentage at dose of 5 mg/kg; assay type: functional; summary of the method: as §3
Mus musculus [38] = assay: Tested for mean survival time of Mice bearing Ehrlich carcinoma not surviving 50 days as a percentage at dose of 20 mg/kg; assay type: functional; summary of the method: as §3
Mus musculus [39] = assay: Tested for number of animal surviving at least 50 days out of 10 animal treated at dose of mg/kg; assay type: functional; summary of the method: as §1
Mus musculus [40] = assay: Tested for Mice bearing […] 755 surviving at least 50 days out of 5 animal treated at dose of 10 mg/kg; assay type: functional; summary of the method: as §4

O=Cc1c(C=O)c(O)c2ccccc2c1O
IC50 [1]: 66 µM | Activity (Mus musculus [2]): 81% | Activity (Mus musculus [3]): 76% | Survivors (Mus musculus [4]): 0 | Survivors (Mus musculus [5]): 0 | Survivors (Mus musculus [6]): 1 | Survivors (Mus musculus [7]): 0 | Activity (Mus musculus [8]): 0% | Survivors (Mus musculus [9]): 0 | Survivors (Mus musculus [10]): 0 | Activity (Mus musculus [11]): 14% | Activity (Mus musculus [12]): 17% | Activity (Mus musculus [13]): 90% | Activity (Mus musculus [14]): 14% | Activity (Mus musculus [15]): 1% | Activity (Mus musculus [16]): 93% | Activity (Mus musculus [17]): 16% | Mean survival time, treated vs control (T/C) (Mus musculus [18]): 81% | Activity (Mus musculus [19]): 64%

Cc1c(C)c(O)c(C=O)c(C)c1O
IC50 [1]: 27 µM | Survivors (Mus musculus [20]): 0 | Activity (Mus musculus [3]): 84% | Activity (Mus musculus [21]): 89% | Survivors (Mus musculus [22]): 0 | Activity (Mus musculus [12]): 25% | Activity (Mus musculus [13]): 94% | Survivors (Mus musculus [23]): 0 | Activity (Mus musculus [24]): 17% | Activity (Mus musculus [15]): 25%

CC(=O)Oc1c(C)c(C)c(OC(C)=O)c2c1C(OC(C)=O)OC2OC(C)=O (centres undefined)
Survivors (Mus musculus [25]): 3 | Activity (Mus musculus [26]): 4% | IC50 [1]: < 25 µM | Survivors (Mus musculus [27]): 3 | Activity (Mus musculus [28]): 38% | Survivors (Mus musculus [29]): 2 | Activity (Mus musculus [3]): 109% | Survivors (Mus musculus [7]): 0 | Activity (Mus musculus [30]): 195% | Survivors (Mus musculus [31]): 1 | Survivors (Mus musculus [10]): 0 | Activity (Mus musculus [32]): 59% | Activity (Mus musculus [33]): -14% | Activity (Mus musculus [34]): -7% | Activity (Mus musculus [35]): 16% | Activity (Mus musculus [36]): -15% | Activity (Mus musculus [37]): 168% | Activity (Mus musculus [12]; 10 mg/kg): -6% and -4% | Activity (Mus musculus [13]): 149% | Activity (Mus musculus [14]): 5% | Activity (Mus musculus [38]): 222% | Activity (Mus musculus [16]): 109% | Survivors (Mus musculus [39]): 0 | Survivors (Mus musculus [40]): 4

Cc1c(C)c(O)c(C)c(C)c1O [DUROHYDROQUINONE]
IC50 [1]: 12 µM

Source: ChEMBL document CHEMBL1121449, “Synthesis and antineoplastic activity of hydroquinone dialdehydes” (J Med Chem, 1980)
